These results are taken from ChEMBL document CHEMBL5223168, “Using Imidazo[2,1-b][1,3,4]thiadiazol Skeleton to Design and Synthesize Novel MNK Inhibitors” (ACS Med Chem Lett, 2023).

One assay relates to 3T3-L1. Description: Inhibition of MNK in mouse 3T3-L1 cells assessed as inhibition of eIF4E phosphorylation at 5 uM incubated for 2 hrs by Western blot analysis. The class given is cell-based. A digest of the protocol:
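Mouse 3T3-L1 cells exposed to compound at 5 μM for 2 h; lysates resolved by SDS-PAGE and immunoblotted for phospho-eIF4E. Reference MNK inhibitor run in parallel at 1 μM.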
Background: A western blot detects proteins with antibodies after separation by electrophoresis.

Assay [1] addresses MAP kinase-interacting serine/threonine-protein kinase 1 (Homo sapiens, UniProt Q9BUB5). Description: Inhibition of MNK1 (unknown origin) incubated for 60 mins using CREB as substrate in presence of ATP by LANCE Ultra kinase assay. For orientation: TR-FRET usually uses a lanthanide donor and a delayed reading to cut background.
Assay [2] addresses MAP kinase-interacting serine/threonine-protein kinase 2 (Homo sapiens, UniProt Q9HBH9). Description: Inhibition of MNK2 (unknown origin) incubated for 60 mins using CREB as substrate in presence of ATP by LANCE Ultra kinase assay.
The next assay relates to A549. Description: Antitumor activity against human A549 cells xenografted in BALB/C nude mouse assessed as T/C ratio at 3 mg/kg, po QD for 14 days. Format: functional. To be noted: time 14 day. A digest of the protocol: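 A549 xenografts in nude mice; compound given orally once daily at 75 or 150 mg/kg for 14 days, irinotecan reference at 3 mg/kg; tumor growth tracked as T/C ratio (relative tumor proliferation rate); body weight monitored.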
(A xenograft is tissue or cells of one species grown in another, often human tumour cells in immunodeficient mice.)

The test system of assay [3] is MEF. In words: Inhibition of MNK in MNK2 knockout mouse MEF cells assessed as inhibition of eIF4E phosphorylation at 3 uM incubated for 2 hrs by Western blot analysis. The class given is cell-based. The gist of the method:
(§1)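 MEFs lacking MNK1 or MNK2 (wild-type for comparison) treated 2 h at indicated concentrations; lysates immunoblotted for p-eIF4E, which reflects the remaining MNK isoform; quantified from three independent experiments, SEM.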

In assay [4] the test system is MEF. In words: Inhibition of MNK in MNK1 knockout mouse MEF cells assessed as inhibition of eIF4E phosphorylation at 1 uM incubated for 2 hrs by Western blot analysis. The class given is cell-based. A digest of the protocol:
as §1

Each structure is given as a SMILES string. pIC50: −log10 of the molar value. Active and inactive are the calls of the source. The calls are words filed in the database; no cut-off is given here.

MAP kinase-interacting serine/threonine-protein kinase 1, sequence (Q9BUB5 whole entry): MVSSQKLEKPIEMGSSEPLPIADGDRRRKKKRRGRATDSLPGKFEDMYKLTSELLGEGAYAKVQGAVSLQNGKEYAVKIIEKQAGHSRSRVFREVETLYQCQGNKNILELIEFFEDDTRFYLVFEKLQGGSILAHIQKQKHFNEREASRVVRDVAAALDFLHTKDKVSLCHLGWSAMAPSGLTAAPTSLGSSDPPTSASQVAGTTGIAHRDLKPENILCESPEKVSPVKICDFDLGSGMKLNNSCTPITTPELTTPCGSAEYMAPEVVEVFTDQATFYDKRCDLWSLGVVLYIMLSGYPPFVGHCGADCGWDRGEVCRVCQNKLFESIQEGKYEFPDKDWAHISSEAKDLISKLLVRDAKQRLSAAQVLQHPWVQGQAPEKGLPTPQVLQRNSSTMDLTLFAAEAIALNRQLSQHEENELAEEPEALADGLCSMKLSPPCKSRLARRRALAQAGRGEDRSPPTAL
MAP kinase-interacting serine/threonine-protein kinase 2, sequence (Q9HBH9 whole entry): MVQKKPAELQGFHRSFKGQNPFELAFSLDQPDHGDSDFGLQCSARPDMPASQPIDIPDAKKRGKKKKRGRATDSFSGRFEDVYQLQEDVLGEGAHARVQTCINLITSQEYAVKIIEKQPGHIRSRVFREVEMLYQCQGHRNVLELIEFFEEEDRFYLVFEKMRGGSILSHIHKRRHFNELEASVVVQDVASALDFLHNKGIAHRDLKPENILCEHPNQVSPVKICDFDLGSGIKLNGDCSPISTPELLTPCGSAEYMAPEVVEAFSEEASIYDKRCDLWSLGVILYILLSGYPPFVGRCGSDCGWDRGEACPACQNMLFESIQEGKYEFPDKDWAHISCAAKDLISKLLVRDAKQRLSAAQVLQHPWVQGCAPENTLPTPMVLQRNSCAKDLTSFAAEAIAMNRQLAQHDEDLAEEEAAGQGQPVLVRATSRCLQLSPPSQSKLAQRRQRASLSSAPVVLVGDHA

The inhibition is the change of the read-out against control, counted positive when it falls. For the molecule `O=C(NCCc1ccncc1)c1ccc(-c2nn3cc(-c4ccc(F)cc4)nc3s2)cc1`, the inhibition entry in the assay on 3T3-L1 is “inactive”.
In general, pIC50 refers to −log10 of the IC50, conventionally taken in molar units. As for `CC1CCCCN1C(=O)c1ccc(-c2nn3c(-c4ccc(C#N)cc4)cnc3s2)cc1` (configuration not stated), the pIC50 in assay [1] was 7.43; in assay [2], 8.27. Besides, in the assay with 3T3-L1, the inhibition result was “Active”.
As to `N#Cc1ccc(-c2cnc3sc(-c4ccc(C(=O)NCCCCCO)cc4)nn23)cc1`, the pIC50 in assay [1] is 7.37; in assay [2], 7.24.
Regarding `COC(=O)c1ccc(-c2cnc3sc(-c4ccc(C(=O)N5CCN(C)CC5)cc4)nn23)cc1`, the pIC50 was 6.43 in assay [1] and 6.98 in assay [2]. For the same molecule, in the assay on 3T3-L1, the inhibition result is “Active”.
As to `N#Cc1ccc(-c2cnc3sc(-c4ccc(C(=O)NCCO)cc4)nn23)cc1`, the pIC50 in assay [1] is 7.87; in assay [2] it was 8.06.
Consider `N#Cc1ccc(-c2cn3nc(-c4ccc(C(=O)N5CCCC5)cc4)sc3n2)cc1`, for which the inhibition result in the assay on 3T3-L1 is “inactive”.
With `N#Cc1ccc(-c2cnc3sc(-c4ccc(C(=O)N5CCCC5)cc4)nn23)cc1`, the negative logarithm of the IC50 (pIC50) is 7.56 in assay [1] and 7.68 in assay [2].
For `CN(C)CCNC(=O)c1ccc(-c2nn3c(-c4ccc(C#N)cc4)cnc3s2)cc1`, the pIC50 in assay [1] is 7.60; in assay [2], 7.48.
Consider `CN(C)CC(C)(C)CNC(=O)c1ccc(-c2nn3cc(-c4ccccc4)nc3s2)cc1`, for which the inhibition entry with 3T3-L1 is “inactive”.
Regarding `CCc1c2c(nc3ccc(OC(=O)N4CCC(N5CCCCC5)CC4)cc13)-c1cc3c(c(=O)n1C2)COC(=O)[C@]3(O)CC` [IRINOTECAN], in the assay on A549, the T/C is listed as 0.4.
Turning to `CN1CCN(C(=O)c2ccc(-c3nn4c(-c5ccncc5)cnc4s3)cc2)CC1`, the pIC50 was 6.68 in assay [1] and 6.77 in assay [2]. In addition, the inhibition result in the assay on 3T3-L1 was “Active”.
For the molecule `CN1CCN(C(=O)c2ccc(-c3nn4cc(-c5ccc(C#N)cc5)nc4s3)cc2)CC1`, the inhibition result in the assay on 3T3-L1 is “inactive”.
For `N#Cc1ccc(-c2cnc3sc(-c4ccc(C(=O)NCCN5CCCC5)cc4)nn23)cc1`, the results for the pIC50 in assay [1] and in assay [2] were 8.00 and 7.98, respectively.
Consider `O=C(NCCCN1CCCC1)c1ccc(-c2nn3cc(-c4ccccc4)nc3s2)cc1`, for which the inhibition result in the assay with 3T3-L1 was “inactive”.
In the case of `O=C(NCCO)c1ccc(-c2nn3cc(-c4ccccc4)nc3s2)cc1`, the inhibition result with 3T3-L1 was “inactive”.
Turning to `N#Cc1ccc(-c2cnc3ccc(-c4ccc(C(=O)N5CCOCC5)cc4)cn23)cc1`, the inhibition in the assay with MEF [3] turned out to be 50%. The inhibition entry in the assay with MEF [4] was “Active”.
With `N#Cc1ccc(-c2cnc3sc(-c4ccc(C(=O)NCCCO)cc4)nn23)cc1`, the pIC50 is 7.67 in assay [1] and 7.78 in assay [2].
On the same counts, the results for `N#Cc1ccc(-c2cnc3sc(-c4ccc(C(=O)NCCCN5CCOCC5)cc4)nn23)cc1` are 7.51 and 7.67.
